Experimental data published in ChEMBL document CHEMBL5365545, “Synthesis and Optimization of 1-Substituted Imidazo[4,5-c]quinoline TLR7 Agonists” (ACS Med Chem Lett, 2023).
The source made the active and inactive calls. The calls are words filed in the database; no cut-off is given here.

Molecular target: T1, Toll-like receptor 8 (Homo sapiens) (UniProt Q9NR97)
T1 sequence (whole entry): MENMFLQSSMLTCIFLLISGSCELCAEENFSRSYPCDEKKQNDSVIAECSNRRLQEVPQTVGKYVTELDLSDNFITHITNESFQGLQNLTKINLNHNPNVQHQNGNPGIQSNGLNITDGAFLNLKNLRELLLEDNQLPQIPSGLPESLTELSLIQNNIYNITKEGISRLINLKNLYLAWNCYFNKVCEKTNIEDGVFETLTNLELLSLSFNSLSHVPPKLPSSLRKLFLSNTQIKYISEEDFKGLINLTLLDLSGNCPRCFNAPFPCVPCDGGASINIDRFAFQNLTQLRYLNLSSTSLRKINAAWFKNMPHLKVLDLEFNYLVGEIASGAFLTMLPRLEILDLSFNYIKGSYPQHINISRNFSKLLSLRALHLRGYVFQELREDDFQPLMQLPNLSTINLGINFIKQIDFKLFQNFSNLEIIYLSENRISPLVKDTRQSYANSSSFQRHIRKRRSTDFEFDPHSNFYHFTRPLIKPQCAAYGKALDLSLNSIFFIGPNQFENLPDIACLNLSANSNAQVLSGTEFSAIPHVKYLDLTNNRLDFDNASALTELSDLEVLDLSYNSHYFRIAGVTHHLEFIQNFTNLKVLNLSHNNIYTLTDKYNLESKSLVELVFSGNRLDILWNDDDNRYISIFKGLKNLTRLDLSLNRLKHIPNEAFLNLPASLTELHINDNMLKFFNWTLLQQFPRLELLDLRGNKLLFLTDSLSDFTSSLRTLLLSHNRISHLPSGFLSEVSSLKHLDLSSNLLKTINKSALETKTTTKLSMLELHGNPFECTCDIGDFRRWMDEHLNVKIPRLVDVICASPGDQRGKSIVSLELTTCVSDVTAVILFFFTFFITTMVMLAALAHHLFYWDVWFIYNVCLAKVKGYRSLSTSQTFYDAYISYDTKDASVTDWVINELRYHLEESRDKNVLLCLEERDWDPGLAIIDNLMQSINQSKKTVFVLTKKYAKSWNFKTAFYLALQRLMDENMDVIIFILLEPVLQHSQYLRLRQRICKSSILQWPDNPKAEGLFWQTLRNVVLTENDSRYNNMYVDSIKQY
Assay: Agonist activity at TLR8 in GM-CSF induced human MDM cells assessed as increase in IL-6 release at 80 to 2000 nM measured after 6 hrs
Format: cell-based
Details: filed as agonist, dose 80-2000 nM
For CCCN(CCC)C(=O)C1=Cc2ccc(-c3ccc(C(=O)N4CCCC4)cc3)cc2N=C(N)C1, the Activity was “Active”.

Tested on: not listed separately
Assay: Apparent permeability of the compound at 200 uM incubated for 5 hrs by PAMPA assay
Format: ADME
Details: not given
Summary of the method: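 PAMPA using an artificial lipid/oil/lipid trilayer membrane separating donor and acceptor wells. Compound was quantified by absorbance at 280 nm, or at 320 nm for some compounds. Runs were in triplicate, and the reported values are averages of three experiments.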
Molecule CCCCc1nc2c(N)nc3ccccc3c2n1Cc1ccc(NC(=O)CCCCCNC(=O)OC(C)(C)C)cc1 has a Papp at 5 h, 200 µM of 1.91 ×10⁻⁶ cm/s. Molecule CCCCc1nc2c(N)nc3ccccc3c2n1Cc1cccc(NC(=O)OC(C)(C)C)c1 has a Papp at 5 h, 200 µM of 1.24 ×10⁻⁶ cm/s. CCCCc1nc2c(N)nc3ccccc3c2n1Cc1ccc(OC)cc1 gave a Papp at 5 h, 200 µM of 4.01 ×10⁻⁶ cm/s. With CCCCc1nc2c(N)nc3ccccc3c2n1Cc1ccc(NC(=O)CCN)cc1 the Papp at 5 h, 200 µM was 0.131 ×10⁻⁶ cm/s. CCOCc1nc2c(N)nc3ccccc3c2n1CC(C)(C)O [RESIQUIMOD] showed a Papp at 5 h, 200 µM of 5.3 ×10⁻⁶ cm/s. For CCCCc1nc2c(N)nc3ccccc3c2n1Cc1ccc(NC(C)=O)cc1, the Papp at 5 h, 200 µM was 3.45 ×10⁻⁶ cm/s. For CCCCC(=O)Nc1ccc(Cn2c(CCCC)nc3c(N)nc4ccccc4c32)cc1, the Papp at 5 h, 200 µM was 1.59 ×10⁻⁶ cm/s. CCCCc1nc2c(N)nc3ccccc3c2n1Cc1ccc(NC(=O)CN)cc1 showed a Papp at 5 h, 200 µM of 0.834 ×10⁻⁶ cm/s. Work on CCCCc1nc2c(N)nc3ccccc3c2n1Cc1cccc(OC)c1 yielded a Papp at 5 h, 200 µM of 2.5 ×10⁻⁶ cm/s. In the case of CCCCc1nc2c(N)nc3ccccc3c2n1Cc1cccc(O)c1, the Papp at 5 h, 200 µM is reported as 0.98 ×10⁻⁶ cm/s. Work on CCCCc1nc2c(N)nc3ccccc3c2n1Cc1ccc(NC(=O)CCCNC(=O)OC(C)(C)C)cc1 yielded a Papp at 5 h, 200 µM of 1.33 ×10⁻⁶ cm/s. Molecule CCCCc1nc2c(N)nc3ccccc3c2n1Cc1cccc(N)c1 has a Papp at 5 h, 200 µM of 5.26 ×10⁻⁶ cm/s. Work on CCCCOC(=O)Cc1ccc(Cn2c(CCCC)nc3c(N)nc4ccccc4c32)cc1 yielded a Papp at 5 h, 200 µM of 14.2 ×10⁻⁶ cm/s. For CCCCc1nc2c(N)nc3ccccc3c2n1Cc1ccc(NC(=O)CCCCN)cc1, the Papp at 5 h, 200 µM was 0.838 ×10⁻⁶ cm/s. CCCCc1nc2c(N)nc3ccccc3c2n1Cc1ccc(NC(=O)CCCCCN)cc1 showed a Papp at 5 h, 200 µM of 0.436 ×10⁻⁶ cm/s. In the case of CCCCc1nc2c(N)nc3ccccc3c2n1Cc1ccc(NC(=O)OCC)cc1, the Papp at 5 h, 200 µM is reported as 8.78 ×10⁻⁶ cm/s. In the case of CCCCc1nc2c(N)nc3ccccc3c2n1Cc1ccc(N)cc1, the Papp at 5 h, 200 µM is reported as 8.51 ×10⁻⁶ cm/s. In the case of CCCCc1nc2c(N)nc3ccccc3c2n1Cc1ccc(NC(=O)CCNC(=O)OC(C)(C)C)cc1, the Papp at 5 h, 200 µM is reported as 0.434 ×10⁻⁶ cm/s. CCCCc1nc2c(N)nc3ccccc3c2n1Cc1ccc(O)cc1 gave a Papp at 5 h, 200 µM of 3.06 ×10⁻⁶ cm/s. CCCCc1nc2c(N)nc3ccccc3c2n1Cc1ccc(NC(=O)CCCCNC(=O)OC(C)(C)C)cc1 gave a Papp at 5 h, 200 µM of 1.95 ×10⁻⁶ cm/s. CCCCc1nc2c(N)nc3ccccc3c2n1Cc1ccc(NC(=O)CCCN)cc1 gave a Papp at 5 h, 200 µM of 0.159 ×10⁻⁶ cm/s. CCCCc1nc2c(N)nc3ccccc3c2n1Cc1ccc(NC(=O)OC(C)C)cc1 gave a Papp at 5 h, 200 µM of 5.12 ×10⁻⁶ cm/s. With CCCCc1nc2c(N)nc3ccccc3c2n1Cc1ccc(NC(=O)CNC(=O)OC(C)(C)C)cc1 the Papp at 5 h, 200 µM was 4.48 ×10⁻⁶ cm/s.

Molecular target: T1, Toll-like receptor 8 (Homo sapiens)
Assay: Agonist activity at TLR8 in GM-CSF induced human MDM cells assessed as increase in TNFalpha release at 80 to 2000 nM measured after 6 hrs
Format: cell-based
Details: filed as agonist, dose 80-2000 nM
For CCCN(CCC)C(=O)C1=Cc2ccc(-c3ccc(C(=O)N4CCCC4)cc3)cc2N=C(N)C1, the Activity was “Active”.

Molecular target: T2, Toll-like receptor 7 (Homo sapiens, UniProt Q9NYK1)
T2 sequence (Q9NYK1 whole entry): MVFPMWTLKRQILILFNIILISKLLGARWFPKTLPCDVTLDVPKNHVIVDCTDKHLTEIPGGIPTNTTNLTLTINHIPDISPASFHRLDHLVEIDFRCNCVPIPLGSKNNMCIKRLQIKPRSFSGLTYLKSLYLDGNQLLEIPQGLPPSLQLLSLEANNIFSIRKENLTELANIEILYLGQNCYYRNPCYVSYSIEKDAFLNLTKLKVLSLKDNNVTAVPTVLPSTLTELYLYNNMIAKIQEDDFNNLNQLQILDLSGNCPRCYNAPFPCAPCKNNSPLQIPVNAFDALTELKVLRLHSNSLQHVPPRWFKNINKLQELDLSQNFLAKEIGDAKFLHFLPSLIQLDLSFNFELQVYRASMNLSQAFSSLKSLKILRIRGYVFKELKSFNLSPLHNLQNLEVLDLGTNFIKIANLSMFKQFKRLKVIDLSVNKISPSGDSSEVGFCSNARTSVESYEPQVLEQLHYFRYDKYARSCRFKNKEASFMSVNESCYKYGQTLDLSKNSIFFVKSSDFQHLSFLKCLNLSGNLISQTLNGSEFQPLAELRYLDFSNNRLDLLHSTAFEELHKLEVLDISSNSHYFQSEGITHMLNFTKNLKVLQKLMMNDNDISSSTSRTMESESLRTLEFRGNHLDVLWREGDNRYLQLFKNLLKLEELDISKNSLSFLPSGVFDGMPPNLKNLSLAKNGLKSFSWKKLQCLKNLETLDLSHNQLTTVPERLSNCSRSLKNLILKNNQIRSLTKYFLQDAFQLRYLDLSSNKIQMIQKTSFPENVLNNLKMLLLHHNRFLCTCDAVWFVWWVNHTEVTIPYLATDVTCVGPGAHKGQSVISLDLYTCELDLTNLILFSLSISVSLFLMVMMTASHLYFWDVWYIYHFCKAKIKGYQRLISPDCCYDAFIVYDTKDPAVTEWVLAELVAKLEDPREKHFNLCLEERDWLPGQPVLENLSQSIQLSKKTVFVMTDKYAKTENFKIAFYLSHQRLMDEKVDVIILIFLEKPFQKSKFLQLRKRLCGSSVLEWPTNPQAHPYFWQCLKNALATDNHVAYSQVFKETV
Assay: Agonist activity at TLR7 in human Ramos-blue cells assessed as increase in NFkappaB activation incubated for 72 hrs by quanti-blue/SEAP reporter gene based assay
Format: cell-based
Details: not given
CCCCc1nc2c(N)nc3ccccc3c2n1Cc1ccc(OC)cc1 gave an EC50 of 232 nM. Work on CCCCc1nc2c(N)nc3ccccc3c2n1Cc1ccc(N)cc1 yielded an EC50 of 69 nM.
